{"source": "ChEMBL document CHEMBL1806443", "about": "“Novel imidazo[4,5-b]pyridine and triaza-benzo[c]fluorene derivatives: synthesis, antiproliferative activity and DNA binding studies” (Eur J Med Chem, 2011)", "key": {"Nucleic Acid [1]": {"system": "Nucleic Acid", "assay": "Binding affinity to calf thymus DNA assessed as change in melting temperature at compound to polynucleotide ratio of 0.5 by UV-VIS spectroscopic analysis", "type": "nucleic-acid assay", "settings": "Bos taurus", "outline": "(§1)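 ct-DNA alone or with compound at set r = [compound]/[polynucleotide], in cacodylate buffer pH 7.0, I = 0.05 mol dm^-3. Absorbance at 260 nm followed against temperature, ligand absorbance subtracted, curves normalized. Tm is the transition midpoint, from the first-derivative maximum or by tangent method. ΔTm = Tm(complex) − Tm(free DNA), mean of ≥2 runs, error ±0.5 °C.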"}, "MIA PaCa-2 [2]": {"system": "MIA PaCa-2", "assay": "Cell cycle arrest in human MIAPaCa2 cells assessed as accumulation at subG1 phase at 1 uM after 24 hrs by propidium iodide staining based flow cytometeric analysis (reference value: 48.7 +/- 0.7%)", "type": "functional"}, "SW-620 [3]": {"system": "SW-620", "assay": "Cytostatic activity against human SW620 cells at 1 to 10 uM after 72 hrs by MTT assay", "type": "functional, cell-based", "outline": "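Monolayers in DMEM with 10% FBS, 2 mM L-glutamine, penicillin and streptomycin (37 °C, 5% CO2) were seeded at 3000–6000 cells/well on day 0. Five 10-fold dilutions (0.01–100 µM) were added, followed by 72-h incubation and MTT read-out. Absorbances were converted to percentage growth by the NIH formulae. Each point was run in quadruplicate in three experiments; ANOVA with Tukey test.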"}, "SW-620 [4]": {"system": "SW-620", "assay": "Antiproliferative activity against human SW620 cells after 72 hrs by MTT assay", "type": "functional, cell-based", "settings": "Homo sapiens, SW-620, 72 h", "outline": "(§2)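 Monolayer cells in DMEM with 10% FBS, 2 mM L-glutamine, penicillin and streptomycin at 37 °C, 5% CO2. Seeded at 3000-6000 cells/well by doubling time on day 0. Five 10-fold dilutions (0.01–100 µM) were added and incubated 72 h. MTT read-out, converted to percentage growth. IC50 by linear regression between bracketing concentrations. Quadruplicate points, three independent experiments, ANOVA/Tukey p<0.05.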"}, "Nucleic Acid [5]": {"system": "Nucleic Acid", "assay": "Binding affinity to calf thymus DNA assessed as fluorescence quenching at compound to DNA ratio of 0.28 by fluorimetric titrations", "type": "nucleic-acid assay", "settings": "Bos taurus", "outline": "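Fluorimetric titration: portions of ct-DNA (sonicated, filtered, concentration as phosphate) added to compound in cacodylate buffer pH 7.0, I = 0.05 mol dm^-3. Emission 350–600 nm, sample absorbance <0.05 at excitation, mostly DNA excess (r < 0.1). Ks and n = [bound compound]/[DNA phosphate] by non-linear least-squares Scatchard fitting.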"}, "HeLa [6]": {"system": "HeLa", "assay": "Antiproliferative activity against human HeLa cells at 0.1 to 10 uM after 72 hrs by MTT assay", "type": "functional, cell-based", "outline": "as §2"}, "SW-620 [7]": {"system": "SW-620", "assay": "Cell cycle arrest in human SW620 cells assessed as accumulation at S phase at 5 uM after 24 hrs by propidium iodide staining based flow cytometeric analysis (reference value: 48.4 +/- 1.4%)", "type": "functional"}, "Nucleic Acid [8]": {"system": "Nucleic Acid", "assay": "Binding affinity to calf thymus DNA assessed as hypochromic changes at 364 nm wavelength by UV-Vis spectrophotometric titrations", "type": "nucleic-acid assay", "settings": "Bos taurus", "outline": "(§3)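 UV/Vis titration: aliquots of ct-DNA (concentration as phosphate) added to compound solution in sodium cacodylate buffer pH 7.0, I = 0.05 mol dm^-3, 1 cm quartz cuvettes. Hypochromism followed at band maxima. Compound absorbance linear up to 2.0 × 10^-5 mol dm^-3. Binding data fitted by the Scatchard equation.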"}, "SW-620 [9]": {"system": "SW-620", "assay": "Cell cycle arrest in human SW620 cells assessed as accumulation at subG1 phase at 1 uM after 48 hrs by propidium iodide staining based flow cytometeric analysis (reference value: 29.1 +/- 1.1%)", "type": "functional"}, "MCF7 [10]": {"system": "MCF7", "assay": "Antiproliferative activity against human MCF7 cells after 72 hrs by MTT assay", "type": "functional, cell-based", "settings": "Homo sapiens, MCF7, 72 h", "outline": "as §2"}, "MIA PaCa-2 [11]": {"system": "MIA PaCa-2", "assay": "Cell cycle arrest in human MIAPaCa2 cells assessed as accumulation at subG1 phase at 10 uM after 48 hrs by propidium iodide staining based flow cytometeric analysis (reference value: 46.8 +/- 0.7%)", "type": "functional"}, "SW-620 [12]": {"system": "SW-620", "assay": "Cell cycle arrest in human SW620 cells assessed as accumulation at S phase at 10 uM after 24 hrs by propidium iodide staining based flow cytometeric analysis (reference value: 48.4 +/- 1.4%)", "type": "functional"}, "SW-620 [13]": {"system": "SW-620", "assay": "Cell cycle arrest in human SW620 cells assessed as accumulation at G1 phase at 5 uM after 48 hrs by propidium iodide staining based flow cytometeric analysis (reference value: 52.7 +/- 0.9%)", "type": "functional"}, "Nucleic Acid [14]": {"system": "Nucleic Acid", "assay": "Binding affinity to calf thymus DNA assessed as hypochromic changes at 347 nm wavelength by UV-Vis spectrophotometric titrations", "type": "nucleic-acid assay", "settings": "Bos taurus", "outline": "as §3"}, "MIA PaCa-2 [15]": {"system": "MIA PaCa-2", "assay": "Cell cycle arrest in human MIAPaCa2 cells assessed as accumulation at G2/M phase at 10 uM after 48 hrs by propidium iodide staining based flow cytometeric analysis (reference value: 14.3 +/- 1.8%)", "type": "functional"}, "SW-620 [16]": {"system": "SW-620", "assay": "Cell cycle arrest in human SW620 cells assessed as accumulation at S phase at 10 uM after 48 hrs by propidium iodide staining based flow cytometeric analysis (reference value: 31.9 +/- 1%)", "type": "functional"}, "HeLa [17]": {"system": "HeLa", "assay": "Antiproliferative activity against human HeLa cells after 72 hrs by MTT assay", "type": "functional, cell-based", "settings": "Homo sapiens, HeLa, 72 h", "outline": "as §2"}, "MIA PaCa-2 [18]": {"system": "MIA PaCa-2", "assay": "Cell cycle arrest in human MIAPaCa2 cells assessed as accumulation at subG1 phase at 5 uM after 24 hrs by propidium iodide staining based flow cytometeric analysis (reference value: 48.7 +/- 0.7%)", "type": "functional"}, "MIA PaCa-2 [19]": {"system": "MIA PaCa-2", "assay": "Cell cycle arrest in human MIAPaCa2 cells assessed as accumulation at G1 phase at 1 uM after 48 hrs by propidium iodide staining based flow cytometeric analysis (reference value: 65.2 +/- 1.9%)", "type": "functional"}, "MIA PaCa-2 [20]": {"system": "MIA PaCa-2", "assay": "Cell cycle arrest in human MIAPaCa2 cells assessed as accumulation at G1 phase at 10 uM after 24 hrs by propidium iodide staining based flow cytometeric analysis (reference value: 51.2 +/- 2.7%)", "type": "functional"}, "Nucleic Acid [21]": {"system": "Nucleic Acid", "assay": "Binding affinity to calf thymus DNA assessed as change in melting temperature at compound to polynucleotide ratio of 0.3 by UV-VIS spectroscopic analysis", "type": "nucleic-acid assay", "settings": "Bos taurus", "outline": "as §1"}, "MCF7 [22]": {"system": "MCF7", "assay": "Antiproliferative activity against human MCF7 cells at 0.1 to 10 uM after 72 hrs by MTT assay", "type": "functional, cell-based", "outline": "as §2"}, "Nucleic Acid [23]": {"system": "Nucleic Acid", "assay": "Binding affinity to calf thymus DNA assessed as increase in CD band at 275 nm wavelength by circular dichroism spectroscopy", "type": "nucleic-acid assay", "settings": "Bos taurus", "outline": "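CD spectra of ct-DNA (1.0 × 10^-5 mol dm^-3, as phosphate) titrated with compound at 25 °C. Sodium cacodylate buffer pH 7.0, I = 0.05 mol dm^-3, 1 cm quartz cuvette. DNA band (~274–275 nm) and induced bands above 300 nm followed versus r = [compound]/[ct-DNA].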"}, "MIA PaCa-2 [24]": {"system": "MIA PaCa-2", "assay": "Cell cycle arrest in human MIAPaCa2 cells assessed as accumulation at subG1 phase at 10 uM after 24 hrs by propidium iodide staining based flow cytometeric analysis (reference value: 48.7 +/- 0.7%)", "type": "functional"}, "MIA PaCa-2 [25]": {"system": "MIA PaCa-2", "assay": "Cell cycle arrest in human MIAPaCa2 cells assessed as accumulation at G2/M phase at 5 uM after 24 hrs by propidium iodide staining based flow cytometeric analysis (reference value: 19.5 +/- 3.9%)", "type": "functional"}, "SW-620 [26]": {"system": "SW-620", "assay": "Cell cycle arrest in human SW620 cells assessed as accumulation at S phase at 5 uM after 48 hrs by propidium iodide staining based flow cytometeric analysis (reference value: 31.9 +/- 1%)", "type": "functional"}}, "note": "pIC50: −log10 of the molar value. Activity calls are given as the source filed them. The calls are words filed in the database; no cut-off is given here.", "data": [{"smiles": "Cl.c1cnc2nc3ccc4ccc(C5=NCCN5)cc4n3c2c1", "values": [{"measurement": "ΔTm", "setting": "Nucleic Acid [1]", "result": 8.4, "unit": "°C"}, {"measurement": "Activity", "setting": "MIA PaCa-2 [2]", "result": 57.8, "unit": "%"}, {"measurement": "Activity", "setting": "SW-620 [3]", "result": "Active"}, {"measurement": "pIC50", "setting": "SW-620 [4]", "result": 6.19}, {"measurement": "log Ks", "setting": "Nucleic Acid [5]", "result": 5.9}, {"measurement": "Activity", "setting": "HeLa [6]", "result": "Active"}, {"measurement": "Activity", "setting": "SW-620 [7]", "result": 11.8, "unit": "%"}, {"measurement": "Activity", "setting": "Nucleic Acid [8]", "result": 35, "unit": "%"}, {"measurement": "Activity", "setting": "SW-620 [9]", "result": 25.4, "unit": "%"}, {"measurement": "pIC50", "setting": "MCF7 [10]", "result": 5.18}, {"measurement": "Activity", "setting": "MIA PaCa-2 [11]", "result": 39.3, "unit": "%"}, {"measurement": "Activity", "setting": "SW-620 [12]", "result": 47.3, "unit": "%"}, {"measurement": "Activity", "setting": "SW-620 [13]", "result": 90.9, "unit": "%"}, {"measurement": "Activity", "setting": "Nucleic Acid [14]", "result": 45, "unit": "%"}, {"measurement": "Activity", "setting": "MIA PaCa-2 [15]", "result": 16.9, "unit": "%"}, {"measurement": "Activity", "setting": "SW-620 [16]", "result": 41.8, "unit": "%"}, {"measurement": "pIC50", "setting": "HeLa [17]", "result": 6.39}, {"measurement": "Activity", "setting": "MIA PaCa-2 [18]", "result": 53.4, "unit": "%"}, {"measurement": "Activity", "setting": "MIA PaCa-2 [19]", "result": 42.4, "unit": "%"}, {"measurement": "Activity", "setting": "MIA PaCa-2 [20]", "result": 52.4, "unit": "%"}, {"measurement": "ΔTm", "setting": "Nucleic Acid [21]", "result": 6.4, "unit": "°C"}, {"measurement": "Activity", "setting": "MCF7 [22]", "result": "Active"}, {"measurement": "Activity", "setting": "Nucleic Acid [23]", "result": "Active"}, {"measurement": "Activity", "setting": "MIA PaCa-2 [24]", "result": 50.2, "unit": "%"}, {"measurement": "Activity", "setting": "MIA PaCa-2 [25]", "result": 18.3, "unit": "%"}, {"measurement": "Activity", "setting": "SW-620 [26]", "result": 7.5, "unit": "%"}]}]}
